XBP1 UPR activ – activators of adaptive arm of unfolded protein response (XBP1); hit rate 0.33% among 330,000; activation, % at 20 µM; CHO-XBP1 luciferase reporter, IRE1-XBP1 UPR activation, luminescence; percent of tunicamycin response, DMSO as zero;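 active = versus positive control, 20 µM dose yields 30% or more activation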;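 note: 100% = tunicamycin at 10 µg/mL and 0% = DMSO only wells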
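Test system: CHO-XBP1 luciferase reporter cells | Buffer or medium: Serum-containing F12 medium, 10% FBS | Schedule: 6 h compound exposure at 37 °C, 5% CO2 | Detection: Steady-Glo luciferase glow luminescence, 10 min after reagent addition | Read-out basis: Activation, % of tunicamycin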
Mdm2 MdmX PPI – inhibitors of human Mdm2/MdmX interaction. hit rate 3% among 330,000. inhibition, % at 8 µM. O15151+Q00987. SaOS-2 split-luciferase Mdm2/MdmX complementation, luminescence;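 active = inhibition of at least 50% at 8 µM in the primary screen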
Exocytosis inh – blocks lytic granule exocytosis; TALL-104 LAMP-1 surface exposure, flow cytometry; cells stimulated with thapsigargin and PMA; inhibition, % at 10 µM; hit rate 0.66% among 360,000; AID 651702;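 active = inhibition above about 55%, limit read from the data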
UPR CHOP act – activators of apoptotic arm of unfolded protein response (CHOP) | CHO-CHOP luciferase reporter, UPR activation, luminescence; percent of tunicamycin response over DMSO baseline | activation, % at 10 µM | hit rate 0.34% among 330,000 | AID 449763;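 active = at 10 µM dose, activation of 40% or more, normalized to positive control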;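 note: 100% = tunicamycin at 10 µg/mL and 0% = DMSO alone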
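assay system = CHO CHOP reporter cells | amount = 500 CHO-CHOP cells per well | buffer or medium = F12 with 10% FBS | incubation = 16-18 h cell attachment, then 6 h compound exposure, 37 °C | detection = luminescence read with Steady-Glo | read-out = percent activation relative to tunicamycin control | controls = tunicamycin high control, DMSO low control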
ABHD5-PLIN5 inh – ABHD5-PLIN5 protein interaction inhibition. hit rate 0.78% among 360,000. Split G. princeps luciferase complementation, luminescence, 4 h. inhibition, % at 4 µM. Q00G26+Q8WTS1;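 active = inhibition above the mean inhibition across every tested compound plus 3 SD, cut at about 22% in these data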;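 note: 0% = DMSO only wells and the 100% control is not disclosed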
Mdm2 MdmX conf – confirmation of human Mdm2/MdmX interaction inhibitors; shares compounds with Mdm2 MdmX PPI; Mdm2-MdmX binding, luminescent assay; inhibition, % at 8 µM; hit rate 55% among 10,000; AID 489028; in the data active = inhibition above about 40%
Full FLuc ctr – inhibits full-length luciferase, flagging false Mdm2/MdmX hits; shares compounds with Mdm2 MdmX PPI; SaOS-2 full-length luciferase counterscreen, luminescence; inhibition, % at 8 µM; hit rate 77% among 6,200;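 active = mean inhibition at 8 µM reaching about 37%, which flags the compound as non-specific, limit read from the data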;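 note: p53-null SaOS-2 cells with luciferase driven by a doxycycline-inducible promoter; compound on cells about two nights before reading with doxycycline added after day one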
* hit, by the source's call; x = not tested or not shown. Only some compounds are listed: those with a hit (about 4% of all), similar ones and a draw of the others.

SMILES | XBP1 UPR activ | Mdm2 MdmX PPI | Exocytosis inh | UPR CHOP act | ABHD5-PLIN5 inh | Mdm2 MdmX conf | others
CCn1c(P(C)(=O)O)nc2ccccc21 | 0.1 | -11.9 | -2.2 | 1.9 | 0.2 | x
O=[N+]([O-])c1ccc(N2CCNCC2)cc1N1CCCCCC1 | 2.8 | 11.7 | 1.4 | -1.9 | 2.6 | x
O=[N+]([O-])c1ccc(NC2CCN(Cc3ccccc3)CC2)c2ccncc12 | -5.0 | 63.9* | 6.6 | -0.5 | -4.6 | 35.9
O=C(/C=C/c1ccc2c(c1)OCO2)c1c(O)n(CCc2ccccc2)c(=O)[nH]c1=O | -1.2 | 65.0* | 0.3 | 2.0 | 1.3 | 25.6
CCC(=NCCc1c[nH]c2ccccc12)c1c(O)n(C)c(=O)n(C)c1=O | 3.2 | 27.9 | 4.6 | 0.4 | 2.9 | x
Cc1ccc(/C=C2\C(=O)NC(=S)N(c3ccc(F)cc3)C2=O)o1 | -3.2 | -7.2 | 3.7 | -0.5 | 0.9 | x
C[C@]12CC[C@H](O)CC1=CC[C@@H]1[C@@H]2CC[C@]2(C)C(=O)CC[C@@H]12 | -3.8 | 12.7 | -4.9 | 0.7 | 1.1 | x
CNCC[C@@H](Oc1ccc(C(F)(F)F)cc1)c1ccccc1 | -2.5 | 50.4* | 6.1 | 2.8 | 11.4 | 28.2
CC[C@@H]1c2ccccc2[C@@H]2CC[C@H]1N2c1ccccc1 | x | x | -4.8 | x | -13.1 | x
O=Cc1c(C(=O)O)n(Cc2ccc(F)cc2Cl)c2ccccc12 | -2.8 | -22.1 | 1.0 | 0.3 | 3.8 | x
COc1ccc(-c2ccc3c(c2)CN(C(=S)NCCc2ccccc2)Cc2cnnn2-3)cc1 | x | x | -2.8 | x | -1.5 | x
CCOC(=O)[C@@H]1[C@H]2COc3ccc(Br)cc3[C@@H]2N2C(=O)N(c3cccc(C)c3)C(=O)[C@]12C | -0.5 | 20.9 | 5.8 | -0.7 | -11.1 | x
CC(=O)OC1CC(OC2C(O)CC(OC3C(O)CC(OC4CCC5(C)C(CCC6C5CCC5(C)C(C7=CC(=O)OC7)CCC65O)C4)OC3C)OC2C)OC(C)C1OC1OC(CO)C(O)C(O)C1O (stereo not given) | x | x | 1.5 | x | -5.9 | x
C[C@]12CC[C@H](O)CC1=CCC1C2CC[C@]2(C)C(=O)[C@H](Br)CC12 (stereo not given in full) | -3.7 | 50.0* | -10.2 | -0.1 | 5.6 | -10.4
CC12CCC3C(CC=C4CC(O)CCC43C)C1C/C(=C\c1ccccc1F)C2=O (stereo not given) | 0.0 | 77.8* | 5.4 | 1.1 | -0.6 | 27.4
CCCCCCC(=O)N/N=C/c1c(O)n(CCc2ccccc2)c(=O)[nH]c1=O | -1.6 | 59.1* | 7.3 | -3.0 | -3.3 | 35.8
C[C@@H]1O[C@@H](O[C@@H]2C=C3CC[C@@H]4C(CC[C@]5(C)[C@@H](c6ccc(=O)oc6)CC[C@]45O)[C@@]3(C)CC2)[C@H](O)[C@H](O)[C@H]1O (stereo not given in full) | -4.0 | 86.9* | 1.4 | 1.0 | -5.7 | 69.7* | Full FLuc ctr=16.6
N#CC1=C(N)Oc2c(c(=O)sc3ccccc23)C1c1cccnc1 (stereo not given) | -0.6 | 52.1* | 3.1 | -0.6 | 2.2 | 60.4* | Full FLuc ctr=56.5*
CCCCn1c(=O)c(C(=O)Nc2ccccc2C)c(O)c2ccccc21 | -1.6 | 14.0 | -1.6 | 0.9 | 4.8 | x
COC(=O)C(C)Oc1cc(C)cc2oc(=O)c3c(c12)CCC3 (stereo not given) | -1.3 | 52.3* | -2.1 | 1.9 | 2.1 | 27.2
COc1ccc(-n2c(/C=C/c3ccc(O)cc3)nc3ccccc3c2=O)cc1 | -3.0 | 50.2* | 3.6 | 0.8 | 0.2 | 24.0
CN[C@@H]1C[C@@H](c2ccc(Cl)c(Cl)c2)c2ccccc21 | -7.3 | 82.2* | x | 0.1 | x | 36.5
COc1ccc2c(c1)[nH]c1c(C)nccc12 | -10.5 | 89.6* | -1.9 | -2.6 | 5.2 | 90.5* | Full FLuc ctr=22.6
C/C1=C\[C@@H](C)C/C=C/[C@H]2[C@@H]3O[C@]3(C)[C@@H](C)[C@H]3[C@H](Cc4c[nH]c5ccccc45)NC(=O)[C@]32C(=O)/C=C/C(=O)[C@@H]1O | -8.1 | 82.6* | 45.0 | -9.4 | 69.6* | 45.7* | Full FLuc ctr=20.5
CCn1c(NN=O)nc2ccccc21 | 5.0 | 77.5* | -2.9 | 10.6 | 5.7 | 71.9* | Full FLuc ctr=21.1
SMILES | XBP1 UPR activ | Mdm2 MdmX PPI | Exocytosis inh | UPR CHOP act | ABHD5-PLIN5 inh | Mdm2 MdmX conf | others
COc1cc(C=C2C(=O)NC(=O)NC2=O)ccc1OCc1ccc([N+](=O)[O-])cc1 | x | x | -3.2 | x | 8.7 | x
N#Cc1cc2c(nc1SCC(=O)Nc1ccc(Cl)cc1)C1CCN2CC1 | 0.9 | -84.3 | -3.8 | 0.5 | 1.1 | x
Cc1ccc(N2CCN(CCc3ccccc3)CC2)cc1 | -2.9 | -3.3 | 3.2 | -0.2 | -6.5 | x
CC(=O)OC[C@]12CCC(C)=C[C@H]1O[C@@H]1[C@H](O)[C@@H](OC(C)=O)[C@@]2(C)[C@]12CO2 | -6.4 | 100.3* | -3.7 | -6.2 | 1.2 | 100.3* | Full FLuc ctr=0.1
Cc1nn(Cc2ccc(Cl)cc2Cl)c(Cl)c1C(=O)O | -1.9 | 21.5 | -1.8 | -1.6 | 10.6 | x
N=c1c2c(n(Cc3ccc(Cl)cc3Cl)c3c1CCC3)CCCC2 | -2.4 | 82.2* | -0.6 | 0.3 | 9.2 | 36.9 | Full FLuc ctr=58.9*
O=C(/C=C/c1ccccc1)c1c(O)n(CCc2ccccc2)c(=O)[nH]c1=O | 1.8 | 69.1* | -0.2 | 0.7 | 0.1 | 37.4
CCCCn1c(O)c(C(C)=NCCc2ccccc2)c(=O)[nH]c1=O | 4.2 | 2.9 | -3.5 | -3.0 | 6.8 | x
CC(=O)C1CCC2(O)C3CCC4=CC(=O)CCC4(C)C3CCC12C (stereo not given) | x | x | -6.0 | x | 1.1 | x
COc1ccc(CCn2c(O)c(C=Nc3ccccc3F)c(=O)[nH]c2=O)cc1OC | -0.1 | -4.1 | -0.1 | -1.3 | 18.9 | x
Oc1cc(Cl)ccc1Oc1ccc(Cl)cc1Cl | 1.5 | 66.4* | 4.3 | -1.5 | -15.2 | 17.1
O=C1CN=C(c2ccc(Br)cc2)c2oc3ccccc3c2N1 | 0.6 | 58.3* | 0.1 | 0.8 | 0.4 | 22.1
C[C@H](CO)N1C[C@H](C)[C@H](CN(C)C(=O)Oc2cccc3ccccc23)OCc2cnnn2CCCC1=O | x | x | -2.7 | x | -4.1 | x
N#Cc1cc2c(nc1SCC(=O)Nc1cc(Cl)ccc1Cl)C1CCN2CC1 | 6.1 | 84.1* | 3.5 | 2.2 | 1.6 | 98.7* | Full FLuc ctr=21.1
CCCCCCC(=O)N/N=C/c1c(O)n(C(C)CC)c(=S)[nH]c1=O (stereo not given) | -1.7 | 57.5* | -16.6 | -3.0 | 2.9 | 14.3
CCOP(=O)(OCC)OCC | -0.8 | 12.6 | -0.5 | 2.1 | 4.4 | x
C/C=C(\C)C(=O)N[C@@H](c1ccccc1)[C@@H](O)C(=O)O[C@H]1C[C@@]2(O)[C@@H](OC(=O)c3ccccc3)C3[C@](C)(C(=O)[C@H](O)C(=C1C)C2(C)C)[C@@H](O)C[C@H]1OC[C@@]31OC(C)=O (stereo not given in full) | 2.4 | 53.3* | -2.1 | -0.3 | 0.5 | 64.8* | Full FLuc ctr=41.0*
COC(=O)C1=Nc2ccccc2/C1=C\c1c(O)n(-c2ccc(Br)cc2)c(=O)[nH]c1=O | x | x | 3.7 | x | 19.0 | x

Bioassay records deposited in PubChem BioAssay by several laboratories.
